CSN deneddyl inh: inhibitors of human CSN-mediated cullin deneddylation; Purified CSN, SCF-Nedd8-OG deneddylation, fluorescence polarization; inhibition, % at 12.5 µM; 0.38% of 360,000 active;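 active = pattern-corrected inhibition above about 35%, with an unprinted fluorescence ratio check between 0.5 and 1.5, limit read from the data, passing the limit was not always enough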;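 note: 0% = enzyme with substrate and 100% = substrate without enzyme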
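Assay system: HEK293T-derived human Csn5 enzyme; quantity: 0.24 nM enzyme; medium: Tris/NaCl/DTT buffer, pH 7.5; also added: substrate SCFSkp2-Nedd8OG, 10 nM; doses: 12.5 µM compound; schedule: 90 min reaction at room temperature; signal: FP; read-out: % inhibition of substrate cleavage by Csn5; benchmarks: substrate-only high control, full reaction low control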
CRFBP-R2 agonist: CRF-BP/CRF-R2 complex agonism; HEK293 CRF-R2/CRF-BP, calcium dye fluorescence (FLIPR); percent of saturating CRF peptide response; activation, % at 13.2 µM; 0.46% of 350,000 active;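 active = activation of at least 50%, plus an integration ratio under a set limit after plate pattern correction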;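 note: plate controls were neutral control wells without compound for no effect and CRF at EC100 for full effect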
Rpn11 inh: inhibitors of human proteasome Rpn11 | O00487 | human 26S proteasome, Ub4-pepOG fluorescence polarization; 20S core pre-blocked with epoxomicin | calls only at 20 µM | 0.59% of 360,000 active;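 active = inhibition at 20 µM, scaled to each plate's controls, above about 33%, limit read from the data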
CRFBP-R2 block: CRF-BP/CRF-R2 complex antagonism | HEK293 CRF-R2/CRF-BP, CRF-induced calcium fluorescence | inhibition, % at 11.8 µM | 0.59% of 350,000 active | AID 588475;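 active = inhibition of the ligand-induced calcium signal above about 50% at the single tested concentration, limit read from the data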
TPT1 inhibitor: blocks Candida albicans tRNA 2'-phosphotransferase | recombinant caTPT1, FP RNA substrate dephosphorylation | inhibition, % at 5 µM | 0.81% of 300,000 active | AID 1962;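 active = inhibition above the mean of all tested compounds plus 3 SD, set per screening campaign, cut at about 24% in these data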;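 note: plate controls were DMSO alone for no effect and ferristatin control at 100 nM for full effect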
HNF4A DNA FP: change in binding of human HNF4 alpha to DNA; P41235; HNF4a-FITC DNA binding, fluorescence polarization, 1 h; activity change, % at 10 µM; 0.3% of 360,000 active; in the data active = activity change above about 30%, passing the limit was not always enough
Target sequence (P41235 whole entry, looked up): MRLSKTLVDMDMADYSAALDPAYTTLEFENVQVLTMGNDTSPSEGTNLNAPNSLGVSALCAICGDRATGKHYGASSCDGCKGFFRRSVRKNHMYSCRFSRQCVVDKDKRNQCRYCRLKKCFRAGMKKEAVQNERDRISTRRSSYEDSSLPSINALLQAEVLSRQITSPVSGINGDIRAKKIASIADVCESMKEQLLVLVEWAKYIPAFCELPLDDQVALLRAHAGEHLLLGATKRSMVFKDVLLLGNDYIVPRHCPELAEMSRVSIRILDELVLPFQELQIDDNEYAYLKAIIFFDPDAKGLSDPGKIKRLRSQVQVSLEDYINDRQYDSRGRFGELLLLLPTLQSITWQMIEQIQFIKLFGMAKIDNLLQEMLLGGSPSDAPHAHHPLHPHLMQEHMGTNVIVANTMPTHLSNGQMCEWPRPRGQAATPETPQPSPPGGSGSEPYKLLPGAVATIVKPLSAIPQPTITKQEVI
Numbers without * were called inactive; i = inactive; · = not tested or not shown; + = active, no number. Rows were chosen to be rich in hits. Some 2.3% of all compounds tested hit in one or more screens of this group.

SMILES | CSN deneddyl inh | CRFBP-R2 agonist | Rpn11 inh | CRFBP-R2 block | TPT1 inhibitor | HNF4A DNA FP
CC(C)NC(=O)c1ccccc1-c1ccccc1 | -2 | 0 | i | 2 | 1 | -5
N#Cc1c(-c2ccccc2)cc(-c2ccccc2)nc1SCC(=O)NCC(=O)O | 0 | 72* | i | -13 | -5 | 3
N#C/C(=C\Nc1ccc2cn[nH]c2c1)c1nc(-c2ccc(Cl)cc2)cs1 | 15 | 0 | i | -1 | 13 | 8
CCCN1Cc2cccc(C(=O)NCc3ccc4c(c3)OCO4)c2C1=O | 1 | -4 | i | 24 | 2 | 8
C/C(Nc1cccc(F)c1)=C(/C#N)C(N)=O | 3 | 1 | i | 2 | -2 | 1
CCc1nnc(NS(=O)(=O)c2ccc(NC(=O)c3ccc(Cl)cc3)cc2)s1 | -2 | -2 | i | 5 | -1 | -1
Cc1cc(C(=O)CN2C(=O)NC3(CCCC3)C2=O)c(C)n1-c1ccc2c(c1)OCO2 | 1 | 1 | i | 35 | -3 | -2
Cc1ccccc1S(=O)(=O)NC1=NCCCCC1 | -1 | -1 | i | 9 | 1 | 1
Cc1ccc(NC(=O)NNC(=O)C2CC(c3cccnc3)=NO2)cc1 (stereo not given) | 1 | 2 | i | -11 | 0 | -3
Cc1ccc2c(c1)-c1nc3ccccc3cc1C2=NC1CCCCC1 | -2 | 1 | i | -63 | 1 | -2
COc1ccc(N2CCN(C(=O)c3cc(=O)c4cc(C)c(C)cc4o3)CC2)cc1 | -1 | -1 | i | 111* | 4 | -2
CN1CCN(c2ccc(CNC[C@H]3O[C@@H](n4cnc5c(=O)[nH]c(N)nc54)[C@H](O)[C@@H]3O)c(S(C)(=O)=O)c2)CC1 | -2 | · | i | · | · | 1
COc1ccc(C=C(C#N)C(=O)c2ccccc2)cc1 | 2 | · | · | · | · | 3
COc1cccc2c1C(=O)c1c(O)c3c(c(O)c1C2=O)CC(O)(C(=O)CO)CC3OC1CC(N(C)C)C(O)C(C)O1 (stereo not given) | -73 | 91* | i | -102 | · | -47
C/C(=N\NC(=O)Cc1cccn1C)c1cccc2ccccc12 | 1 | -2 | i | -3 | 2 | 0
O=C1NC(=S)SC1=Cc1ccccn1 | 1 | · | i | · | · | 64*
Cc1[nH]c2ccccc2c1C(=O)CSc1nc2cc(S(=O)(=O)N3CCCCC3)ccc2o1 | 100* | 8 | i | -17 | 6 | 4
O=C1/C(=C/c2ccc(N3CCOCC3)o2)SC(=Nc2ccccc2)N1CCc1c[nH]c2ccccc12 | -72 | 24 | · | -2 | 148* | 89
CC(NC(=O)/C(C#N)=C1\N=C(NC(=O)c2cccs2)c2ccccc21)c1ccccc1 (stereo not given) | 15 | -1 | i | -16 | 9 | 55*
COc1ccc(CCNC(=O)C(=O)NCC2OCCN2S(=O)(=O)c2ccc(OC)cc2)cc1 (stereo not given) | -1 | -7 | i | 64* | -5 | 7
CCN(CC)CCN(C(=O)CN1C(=O)c2ccccc2C1=O)c1nc2cc3c(cc2s1)OCO3 | -2 | 1 | i | 76* | 0 | 1
O=C(N/N=C/c1ccc[nH]1)c1sc2ccccc2c1Cl | 1 | 1 | i | -15 | -1 | 7
C=CCNC(=S)Nc1cc(S(=O)(=O)N2CCOCC2)ccc1-n1cncn1 | -10 | -3 | i | 19 | -11 | -2
Cn1c(/C=C/c2ccccc2)nc2ccccc2c1=O | 1 | 0 | i | -11 | -2 | -3
O=C(/C=C/c1ccc2ccccc2n1)N1CCN(c2ccccc2)CC1 | 2 | 0 | i | 75* | 12 | 6
CCCNC(=O)C1CC(=O)N(c2ccc(OCC)cc2)C1 (stereo not given) | -7 | -4 | i | 56* | 0 | 1
Cc1cc(NC(=O)Cc2ccccc2)ccc1NC(=O)c1cccs1 | -1 | -3 | i | 57* | 5 | ·
Cc1cc2ccc(C)c(C)c2nc1SCC#N | -5 | 12 | i | -32 | 1 | 2
O=C(c1ccco1)N(Cc1cccc([N+](=O)[O-])c1)c1ccc(Br)cc1 | -2 | -1 | i | 82* | -3 | 0
